Among the data in ChEMBL document CHEMBL6071151, “Discovery of Inhibitors Targeting Protein-Protein Interaction between Bacterial RNA Polymerase and NusG as Novel Antimicrobials” (J Med Chem, 2024) are MIC values, retold here.

Where only a bound is given, the exact number is not on record here.

What all share (type): functional
For one assay, the system named is Klebsiella pneumoniae. The experiment in a line: Antimicrobial activity against Klebsiella pneumoniae ATCC 700603 assessed as reduction in microbial growth measured after 20 hrs by CLSI based broth microdilution method. In a few lines: (§1)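 Broth microdilution per CLSI in cation-adjusted Mueller-Hinton broth. Two-fold serial dilutions from 256 to 0.25 μg/mL, inoculum about 5 × 10⁵ CFU/mL. Read after 20 h at 37 °C. MIC is the lowest concentration with no visible growth. Run in duplicate.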
On the technique in general: In broth dilution the organism is exposed to a series of concentrations in liquid medium.

A further assay concerns Acinetobacter baumannii. The experiment in a line: Antimicrobial activity against Acinetobacter baumannii ATCC 19606 assessed as reduction in microbial growth measured after 20 hrs by CLSI based broth microdilution method. An outline of the steps: as §1
Another assay deals with Streptococcus pneumoniae. The experiment in a line: Antimicrobial activity against Streptococcus pneumoniae ATCC 49619 assessed as reduction in microbial growth measured after 20 hrs by CLSI based broth microdilution method.
In assay [1] the test system is Staphylococcus aureus. The assay is described as follows: Antimicrobial activity against Staphylococcus aureus ATCC 29213 assessed as reduction in microbial growth measured after 20 hrs by CLSI based broth microdilution method. In a few lines: as §1
A further assay relates to Enterobacter cloacae. The assay is described as follows: Antimicrobial activity against Enterobacter cloacae ATCC 13047 assessed as reduction in microbial growth measured after 20 hrs by CLSI based broth microdilution method. In a few lines:
as §1

For the next assay, the system named is Pseudomonas aeruginosa. The experiment in a line: Antimicrobial activity against Pseudomonas aeruginosa ATCC 27853 assessed as reduction in microbial growth measured after 20 hrs by CLSI based broth microdilution method. In a few lines: as §1
The test system of assay [2] is Staphylococcus aureus. The assay is described as follows: Antimicrobial activity against Staphylococcus aureus ATCC 25923 assessed as reduction in microbial growth measured after 20 hrs by CLSI based broth microdilution method. An outline of the steps:
as §1

The next assay has as its system Escherichia coli. The assay is described as follows: Antimicrobial activity against Escherichia coli ATCC 25922 assessed as reduction in microbial growth measured after 20 hrs by CLSI based broth microdilution method. An outline of the steps: as §1
The test system of the next assay is Enterococcus faecalis. The assay is described as follows: Antimicrobial activity against Enterococcus faecalis ATCC 19433 assessed as reduction in microbial growth measured after 20 hrs by CLSI based broth microdilution method. An outline of the steps:
as §1

Regarding `OC(CNCCNc1nccc(C(F)(F)F)n1)COc1ccc(F)cc1` (configuration not stated), the MIC (as a rule, the least concentration at which growth counts as inhibited) in the assay with Klebsiella pneumoniae was more than 256 µg/mL; with Acinetobacter baumannii it was more than 256 µg/mL; in the assay with Streptococcus pneumoniae, 128 µg/mL; with Staphylococcus aureus [1], 256 µg/mL; in the assay with Enterobacter cloacae, more than 256 µg/mL; in the assay with Pseudomonas aeruginosa, more than 256 µg/mL. For the same compound, the MIC in the assay with Staphylococcus aureus [2], with Escherichia coli and in the assay with Enterococcus faecalis was more than 256 µg/mL each time.

As to `O=[N+]([O-])c1ccc(NCCNCC(O)COCc2ccc(C(F)(F)F)cc2)nc1` (configuration not stated), the minimum inhibitory concentration (MIC) was 256 µg/mL in the assay on Klebsiella pneumoniae; 128 µg/mL in the assay on Acinetobacter baumannii; 64 µg/mL in the assay on Streptococcus pneumoniae; 64 µg/mL with Staphylococcus aureus [1]; 128 µg/mL in the assay with Enterobacter cloacae; more than 256 µg/mL with Pseudomonas aeruginosa. Further, the minimum inhibitory concentration (MIC) with Staphylococcus aureus [2], in the assay with Escherichia coli and in the assay with Enterococcus faecalis was 128 µg/mL each time.

For the compound `N#Cc1ccccc1NCCNCC(O)COc1ccc(C(F)(F)F)cc1` (configuration not stated), the MIC in the assay on Klebsiella pneumoniae was more than 256 µg/mL; with Acinetobacter baumannii, 128 µg/mL; with Streptococcus pneumoniae, 64 µg/mL; with Staphylococcus aureus [1], 128 µg/mL; in the assay on Enterobacter cloacae it was 128 µg/mL; in the assay with Pseudomonas aeruginosa, more than 256 µg/mL. Besides, the MIC in the assay on Staphylococcus aureus [2] is 128 µg/mL; with Escherichia coli, 16 µg/mL; in the assay on Enterococcus faecalis it was 128 µg/mL.

Regarding `O=[N+]([O-])c1ccc(OCC(O)CNCCNc2ncccc2C(F)(F)F)cc1` (configuration not stated), the MIC with Klebsiella pneumoniae was more than 256 µg/mL; in the assay on Acinetobacter baumannii it was more than 256 µg/mL; in the assay with Streptococcus pneumoniae, 64 µg/mL; in the assay with Staphylococcus aureus [1], 128 µg/mL; in the assay on Enterobacter cloacae, more than 256 µg/mL; in the assay on Pseudomonas aeruginosa, more than 256 µg/mL. Besides, the minimum inhibitory concentration (MIC) with Staphylococcus aureus [2] is 128 µg/mL; with Escherichia coli, more than 256 µg/mL; with Enterococcus faecalis it was 256 µg/mL.

Turning to `OC(CNCCNc1ccccc1C(F)(F)F)COc1ccccc1C(F)(F)F` (configuration not stated), the minimum inhibitory concentration (MIC) is more than 256 µg/mL in the assay on Klebsiella pneumoniae; 64 µg/mL in the assay with Acinetobacter baumannii; 32 µg/mL in the assay on Streptococcus pneumoniae; 32 µg/mL in the assay on Staphylococcus aureus [1]; 64 µg/mL in the assay on Enterobacter cloacae; more than 256 µg/mL in the assay on Pseudomonas aeruginosa. For the same compound, the MIC in the assay with Staphylococcus aureus [2] worked out at 64 µg/mL; with Escherichia coli, 64 µg/mL; with Enterococcus faecalis, 32 µg/mL.

With `O=S(=O)(NCCNCC(O)COc1ccc(C(F)(F)F)cc1)c1ccccc1C(F)(F)F` (configuration not stated), the MIC in the assay on Klebsiella pneumoniae was more than 256 µg/mL; with Acinetobacter baumannii, 64 µg/mL; with Streptococcus pneumoniae, 32 µg/mL; with Staphylococcus aureus [1], 64 µg/mL; in the assay on Enterobacter cloacae, 128 µg/mL; in the assay with Pseudomonas aeruginosa, more than 256 µg/mL. For the same compound, the minimal inhibitory concentration (MIC) with Staphylococcus aureus [2], with Escherichia coli and in the assay on Enterococcus faecalis was 64 µg/mL each time.

For the compound `OC(CNCCNc1ccccc1C(F)(F)F)COCc1cccc(C(F)(F)F)c1.OC(CNCCNc1ccccc1C(F)(F)F)COCc1cccc(C(F)(F)F)c1` (configuration not stated), the minimum inhibitory concentration (MIC) is more than 256 µg/mL in the assay with Klebsiella pneumoniae; more than 256 µg/mL in the assay on Acinetobacter baumannii; 128 µg/mL in the assay with Streptococcus pneumoniae; 128 µg/mL in the assay on Staphylococcus aureus [1]; more than 256 µg/mL with Enterobacter cloacae; more than 256 µg/mL with Pseudomonas aeruginosa. Besides, the MIC in the assay on Staphylococcus aureus [2], in the assay on Escherichia coli and in the assay with Enterococcus faecalis was more than 256 µg/mL in each case.

Turning to `O=[N+]([O-])c1ccc(OCC(O)CNCCNc2cccc(C(F)(F)F)n2)cc1` (configuration not stated), the MIC in the assay with Klebsiella pneumoniae is more than 256 µg/mL; in the assay on Acinetobacter baumannii, 256 µg/mL; in the assay with Streptococcus pneumoniae it was 32 µg/mL; in the assay on Staphylococcus aureus [1], 64 µg/mL; in the assay with Enterobacter cloacae, 256 µg/mL; with Pseudomonas aeruginosa, more than 256 µg/mL. For the same compound, the MIC stood at 128 µg/mL with Staphylococcus aureus [2], 256 µg/mL in the assay on Escherichia coli and 128 µg/mL in the assay with Enterococcus faecalis.

Regarding `OC(CNCCNc1ccc(C(F)(F)F)cn1)CSCc1ccc(C(F)(F)F)cc1` (configuration not stated), the minimal inhibitory concentration (MIC) in the assay with Klebsiella pneumoniae was more than 256 µg/mL; in the assay on Acinetobacter baumannii, 32 µg/mL; in the assay with Streptococcus pneumoniae, 16 µg/mL; with Staphylococcus aureus [1], 8 µg/mL; with Enterobacter cloacae, 64 µg/mL; in the assay with Pseudomonas aeruginosa, more than 256 µg/mL. The MIC worked out at 16 µg/mL with Staphylococcus aureus [2], 32 µg/mL with Escherichia coli and 32 µg/mL in the assay on Enterococcus faecalis.

On to `O=[N+]([O-])c1ccc(OCC(O)CNCCNc2ccccc2C(F)(F)F)cc1` (configuration not stated), for which the minimum inhibitory concentration (MIC) was more than 256 µg/mL with Klebsiella pneumoniae; 128 µg/mL in the assay with Acinetobacter baumannii; 64 µg/mL with Streptococcus pneumoniae; 64 µg/mL in the assay with Staphylococcus aureus [1]; 128 µg/mL in the assay on Enterobacter cloacae; more than 256 µg/mL in the assay on Pseudomonas aeruginosa. Further, the MIC is 64 µg/mL in the assay with Staphylococcus aureus [2], 128 µg/mL in the assay on Escherichia coli and 128 µg/mL with Enterococcus faecalis.

Regarding `OC(CNCCNc1ccccc1C(F)(F)F)COCc1ccccc1C(F)(F)F` (configuration not stated), the MIC with Klebsiella pneumoniae is more than 256 µg/mL; in the assay with Acinetobacter baumannii, more than 256 µg/mL; with Streptococcus pneumoniae it was 128 µg/mL; with Staphylococcus aureus [1], 128 µg/mL; in the assay with Enterobacter cloacae it was more than 256 µg/mL; in the assay on Pseudomonas aeruginosa it was more than 256 µg/mL. In addition, the minimum inhibitory concentration (MIC) in the assay on Staphylococcus aureus [2], with Escherichia coli and in the assay on Enterococcus faecalis was more than 256 µg/mL each time.

For the compound `OC(CNCCNc1ccc(C(F)(F)F)cn1)COCc1cccc(C(F)(F)F)c1` (configuration not stated), the minimal inhibitory concentration (MIC) in the assay with Klebsiella pneumoniae was more than 256 µg/mL; with Acinetobacter baumannii it was 128 µg/mL; with Streptococcus pneumoniae, 32 µg/mL; with Staphylococcus aureus [1] it was 32 µg/mL; in the assay on Enterobacter cloacae it was 256 µg/mL; in the assay on Pseudomonas aeruginosa, more than 256 µg/mL. Moreover, the MIC in the assay with Staphylococcus aureus [2], in the assay with Escherichia coli and in the assay on Enterococcus faecalis was 64 µg/mL in each case.

As to `O=[N+]([O-])c1ccc(OCC(O)CNCCNc2nccc(C(F)(F)F)n2)cc1` (configuration not stated), the MIC with Klebsiella pneumoniae was more than 256 µg/mL; with Acinetobacter baumannii, more than 256 µg/mL; in the assay on Streptococcus pneumoniae it was 128 µg/mL; in the assay on Staphylococcus aureus [1] it was 128 µg/mL; with Enterobacter cloacae, more than 256 µg/mL; in the assay with Pseudomonas aeruginosa, more than 256 µg/mL. Besides, the values for the minimal inhibitory concentration (MIC) with Staphylococcus aureus [2], in the assay with Escherichia coli and with Enterococcus faecalis were 256 µg/mL, more than 256 µg/mL and 256 µg/mL, respectively.

Consider `OC(CNCCNc1ccccc1C(F)(F)F)COCc1ccc(C(F)(F)F)cc1` (configuration not stated), for which the minimal inhibitory concentration (MIC) in the assay on Klebsiella pneumoniae was more than 256 µg/mL; with Acinetobacter baumannii it was 64 µg/mL; with Streptococcus pneumoniae, 32 µg/mL; with Staphylococcus aureus [1], 64 µg/mL; in the assay with Enterobacter cloacae, 128 µg/mL; with Pseudomonas aeruginosa, more than 256 µg/mL. Also, the minimal inhibitory concentration (MIC) in the assay with Staphylococcus aureus [2], with Escherichia coli and with Enterococcus faecalis was 64 µg/mL throughout.

Turning to `OC(CNCCNc1ccc(C(F)(F)F)cn1)COCc1ccccc1` (configuration not stated), the MIC was more than 256 µg/mL in the assay on Klebsiella pneumoniae; 256 µg/mL in the assay with Acinetobacter baumannii; 128 µg/mL with Streptococcus pneumoniae; 128 µg/mL in the assay on Staphylococcus aureus [1]; 256 µg/mL with Enterobacter cloacae; more than 256 µg/mL in the assay on Pseudomonas aeruginosa. Moreover, the minimum inhibitory concentration (MIC) in the assay with Staphylococcus aureus [2], in the assay with Escherichia coli and with Enterococcus faecalis was 256 µg/mL in each case.

`OC(CNCCNc1ccc(C(F)(F)F)cc1)COc1ccc(C(F)(F)F)cc1` (configuration not stated): the minimal inhibitory concentration (MIC) is more than 256 µg/mL with Klebsiella pneumoniae; 256 µg/mL with Acinetobacter baumannii; 8 µg/mL in the assay with Streptococcus pneumoniae; 32 µg/mL with Staphylococcus aureus [1]; 256 µg/mL in the assay with Enterobacter cloacae; more than 256 µg/mL with Pseudomonas aeruginosa. The MIC in the assay with Staphylococcus aureus [2] stood at 64 µg/mL; in the assay on Escherichia coli, 128 µg/mL; with Enterococcus faecalis, 32 µg/mL.

In the case of `O=[N+]([O-])c1ccccc1NCCNCC(O)COc1ccc(C(F)(F)F)cc1` (configuration not stated), the MIC with Klebsiella pneumoniae is more than 256 µg/mL; in the assay on Acinetobacter baumannii, more than 256 µg/mL; with Streptococcus pneumoniae it was 32 µg/mL; in the assay with Staphylococcus aureus [1], 128 µg/mL; with Enterobacter cloacae it was 128 µg/mL; in the assay on Pseudomonas aeruginosa, more than 256 µg/mL. The minimum inhibitory concentration (MIC) in the assay on Staphylococcus aureus [2] was 128 µg/mL; in the assay with Escherichia coli, more than 256 µg/mL; in the assay on Enterococcus faecalis it was 128 µg/mL.

For the compound `O=[N+]([O-])c1ccc(OCC(O)CNCCNc2ncc(C(F)(F)F)cn2)cc1` (configuration not stated), the minimum inhibitory concentration (MIC) with Klebsiella pneumoniae is more than 256 µg/mL; in the assay on Acinetobacter baumannii, more than 256 µg/mL; in the assay with Streptococcus pneumoniae, 128 µg/mL; in the assay on Staphylococcus aureus [1], 256 µg/mL; in the assay with Enterobacter cloacae, more than 256 µg/mL; with Pseudomonas aeruginosa, more than 256 µg/mL. Moreover, the MIC with Staphylococcus aureus [2] was 256 µg/mL; in the assay with Escherichia coli it was more than 256 µg/mL; in the assay with Enterococcus faecalis, more than 256 µg/mL.
